According to ChEMBL document CHEMBL4196208, “Antiproliferative Sesquiterpenoids from Ligularia rumicifolia with Diverse Skeletons” (J Nat Prod, 2018):
Calls of active or inactive are those of the source. The calls are words filed in the database; no cut-off is given here.

Key:
Assay type in all cases: functional, cell-based
A549 = experiment: Antiproliferative activity against human A549 cells after 72 hrs by MTT assay; conditions: for IC50: A549, 72 h
Outline: (§1)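 Human tumour lines HGC-27 (stomach), A-549 (lung), HeLa (cervical) and MV4-11 (leukemia) tested in a standard MTT assay, with taxol as positive control. Each assay repeated more than three times. IC50 calculated by the Reed and Muench method, reported as mean ± SD.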

HGC-27 = experiment: Antiproliferative activity against human HGC27 cells after 72 hrs by MTT assay; conditions: for IC50: HGC-27, 72 h; outline: as §1
HeLa = experiment: Antiproliferative activity against human HeLa cells after 72 hrs by MTT assay; outline: as §1
MV4-11 = experiment: Antiproliferative activity against human MV411 cells after 72 hrs by MTT assay; conditions: for IC50: MV4-11, 72 h; outline: as §1

Row | Structure (SMILES) | Activity (A549) | Activity (HGC-27) | Activity (HeLa) | Activity (MV4-11) | IC50 (A549) [µM] | IC50 (HGC-27) [µM] | IC50 (HeLa) [µM] | IC50 (MV4-11) [µM]
1 | C=C1[C@H]2[C@H]([C@H]([C@@]3(C)CO3)[C@@H](OC(=O)/C(C)=C\C)[C@H]1OC(=O)/C=C(\C)CC)[C@@H](CC)C(=O)[C@H]2OC(=O)C(C)CC (some centres not stated) | inactive | inactive | inactive | inactive |  |  |  | 
2 | C=C(C(CC=C(C)C)OC(=O)/C(C)=C\C)[C@@H]1C[C@H](O)[C@](C)(OC)C(=O)[C@H]1OC(C)=O (some centres not stated) | inactive | inactive | inactive | inactive |  |  |  | 
3 | C=C1[C@@H]2[C@H](OC(=O)C(C)CC)[C@H](OC(C)=O)[C@H]([C@@H](C)OC(=O)C[C@@H](C)O)[C@H]2[C@H]([C@@]2(C)CO2)[C@@H](OC(=O)/C(C)=C\C)[C@H]1OC(=O)/C=C(\C)CC (some centres not stated) |  |  |  |  | 12.5 | 6.1 | 8.4 | 9
4 | C=C(C(CC=C(C)C)OC(=O)/C(C)=C\C)[C@@H]1[C@H](OC(=O)/C(C)=C\C)[C@@H]2O[C@]2(C)C(=O)[C@H]1OC(C)=O (some centres not stated) | inactive | inactive | inactive | inactive |  |  |  | 
5 | C=C(C(CC=C(C)C)OC(=O)/C(C)=C\C)[C@@H]1[C@@H](O)[C@@H](OC(=O)/C(C)=C\C)[C@](C)(O)C(=O)[C@H]1OC(C)=O (some centres not stated) | inactive | inactive | inactive | inactive |  |  |  | 
6 | C=C(C)[C@@H]1C[C@@]2(C)C(=CC1=O)CC[C@@H](OC(=O)C=C(C)C)[C@@H]2C | inactive | inactive | inactive | inactive |  |  |  | 
7 | C=C(c1ccc(C)c(O)c1O)C(CC=C(C)C)OC(=O)/C(C)=C\C (configuration not stated) | inactive | inactive | inactive | inactive |  |  |  | 
8 | C=C1[C@H]2[C@@H]([C@@H]([C@@H](C)OC)C(=O)[C@H]2OC(=O)C(C)CC)[C@H]([C@@]2(C)CO2)[C@@H](OC(=O)/C(C)=C\C)[C@H]1OC(=O)/C=C(\C)CC (some centres not stated) | inactive | inactive | inactive | inactive |  |  |  | 
9 | C=C(C)[C@@H]1C[C@@]2(C)C(=CC1=O)CC[C@@H](OC(=O)/C(C)=C/C)[C@@H]2C | inactive | inactive | inactive | inactive |  |  |  | 
10 | C=C(C)[C@@H]1CCc2ccc(O)c(C)c2C1 | inactive | inactive | inactive | inactive |  |  |  | 
11 | C=C1[C@H]2[C@@H]([C@@H]([C@@H](C)OC)C(=O)[C@H]2OC(=O)C(C)CC)[C@H]([C@@]2(C)CO2)[C@@H](OC(=O)C(C)CC)[C@H]1OC(=O)/C=C(\C)CC (some centres not stated) | inactive | inactive | inactive | inactive |  |  |  | 
12 | C=C(C)[C@@H]1C[C@@]2(C)C(=CC1=O)[C@@H](O)C[C@@H](OC(=O)/C(C)=C\C)[C@@H]2C |  |  |  |  | 6.3 | 2.1 | 2.4 | 0.5
13 | C/C=C(/C)C(=O)OC1=C(C)[C@H](O)C/C(=C(/C)C(CC=C(C)C)OC(=O)/C(C)=C\C)C1=O (some centres not stated) | inactive | inactive | inactive | inactive |  |  |  | 
14 | C=C(C(CC=C(C)C)OC(=O)/C(C)=C\C)[C@@H]1[C@@H](O)[C@@H](OC(=O)/C(C)=C/C)[C@](C)(O)C(=O)[C@H]1OC(C)=O (some centres not stated) | inactive | inactive | inactive | inactive |  |  |  | 
15 | C=C(C(CC=C(C)C)OC(=O)/C(C)=C\C)[C@@H]1C[C@@H]2O[C@]2(C)C(=O)[C@@H]1OC(C)=O (some centres not stated) | inactive | inactive | inactive | inactive |  |  |  | 
16 | C=C1CO[C@H]2C[C@@H]1Cc1c2ccc(O)c1C | inactive | inactive | inactive | inactive |  |  |  | 
17 | C=C1[C@H]2[C@@H](/C(=C\C)C(=O)[C@H]2OC(=O)C(C)CC)[C@H]([C@@]2(C)CO2)[C@@H](OC(=O)/C(C)=C\C)[C@H]1OC(=O)/C=C(\C)CC (some centres not stated) | inactive | inactive | inactive | inactive |  |  |  | 
18 | C=C(C)[C@@H]1C[C@@]2(C)C(=CC1=O)CC[C@@H](OC(=O)CC(C)CC)[C@@H]2C (some centres not stated) |  |  |  |  | 6.6 | 3.6 | 3.3 | 1.1
19 | C=C1[C@H]2[C@@H](/C(=C/C)C(=O)[C@H]2OC(=O)C(C)CC)[C@H]([C@@]2(C)CO2)[C@@H](OC(=O)/C(C)=C\C)[C@H]1OC(=O)/C=C(\C)CC (some centres not stated) | inactive | inactive | inactive | inactive |  |  |  | 

Row | Structure (SMILES) | Activity (A549) | Activity (HGC-27) | Activity (HeLa) | Activity (MV4-11) | IC50 (A549) [µM] | IC50 (HGC-27) [µM] | IC50 (HeLa) [µM] | IC50 (MV4-11) [µM]
20 | C=C(C(/C=C/C(C)(C)O)OC(=O)/C(C)=C\C)[C@@H]1[C@H](OC(=O)/C(C)=C\C)[C@@H]2O[C@]2(C)C(=O)[C@H]1OC(C)=O (some centres not stated) | inactive | inactive | inactive | inactive |  |  |  | 
21 | C=C(C)[C@@H]1C[C@@]2(C)C(=CC1=O)[C@H](O)C[C@@H](OC(=O)/C(C)=C\C)[C@@H]2C |  |  |  |  | 13.5 | 7.2 | 5.7 | 2.5
22 | CC(=O)O[C@H]1C(=O)[C@@]2(C)[C@H]([C@H](OC(=O)c3ccccc3)[C@]3(O)C[C@H](OC(=O)[C@H](O)[C@@H](NC(=O)c4ccccc4)c4ccccc4)C(C)=C1C3(C)C)[C@]1(OC(C)=O)CO[C@@H]1C[C@@H]2O [PACLITAXEL] |  |  |  |  | 0.051 | 0.028 | 0.046 | 0.017
23 | C/C=C(/C)C(=O)O[C@@H]1CCC2=CC(=O)[C@@H]([C@@]3(C)CO3)C[C@]2(C)[C@H]1C | inactive | inactive | inactive | inactive |  |  |  | 
24 | C/C=C(/C)C(=O)O[C@@H]1CCC2=CC(=O)[C@H]([C@]3(C)CO3)C[C@]2(C)[C@H]1C | inactive | inactive | inactive | inactive |  |  |  | 
25 | C=C(C)[C@@H]1C[C@@]2(C)C(=CC1=O)CC[C@@H](O)[C@@H]2C | inactive | inactive | inactive | inactive |  |  |  | 
26 | C=C(C(CC=C(C)C)OC(=O)/C(C)=C\C)[C@@H]1[C@@H](O)[C@@H]2O[C@]2(C)C(=O)[C@H]1OC(C)=O (some centres not stated) | inactive | inactive | inactive | inactive |  |  |  | 
27 | C=C(C(CC=C(C)C)OC(=O)/C(C)=C\C)[C@@H]1C[C@H](O)[C@](C)(OC)C(=O)[C@H]1OC(=O)/C(C)=C\C (some centres not stated) | inactive | inactive | inactive | inactive |  |  |  | 
28 | C=C1[C@H]2[C@@H](/C(=C\C)C(=O)[C@H]2OC(=O)C(C)CC)[C@H]([C@@]2(C)CO2)[C@@H](OC(=O)CC(C)CC)[C@H]1OC(=O)/C=C(\C)CC (some centres not stated) | inactive | inactive | inactive | inactive |  |  |  | 
29 | C=C1[C@H]2[C@@H](/C(=C/C)C(=O)[C@H]2OC(=O)C(C)CC)[C@H]([C@@]2(C)CO2)[C@@H](OC(=O)C(C)CC)[C@H]1OC(=O)/C=C(\C)CC (some centres not stated) | inactive | inactive | inactive | inactive |  |  |  | 
30 | C/C=C(/C)C(=O)OC(CC=C(C)C)/C(C)=C1\C[C@@H](O)C(C)=C(OC(C)=O)C1=O (some centres not stated) | inactive | inactive | inactive | inactive |  |  |  | 
31 | C=C1[C@H]2[C@@H](/C(=C\C)C(=O)[C@H]2OC(=O)C(C)CC)[C@H]([C@@]2(C)CO2)[C@@H](OC(=O)C(C)CC)[C@H]1OC(=O)/C=C(\C)CC (some centres not stated) | inactive | inactive | inactive | inactive |  |  |  | 
32 | C=C(C)[C@@H]1C[C@@]2(C)C(=CC1=O)CC[C@@H](OC(=O)/C(C)=C\C)[C@@H]2C | inactive | inactive | inactive | inactive |  |  |  | 
33 | C=C(C(CC=C(C)C)OC(=O)/C(C)=C\C)[C@H]1C[C@@H](O)C(C)=C(OC(C)=O)C1=O (some centres not stated) | inactive | inactive | inactive | inactive |  |  |  | 
34 | C=C1[C@H]2[C@@H](/C(=C/C)C(=O)[C@H]2OC(=O)C(C)CC)[C@H]([C@@]2(C)CO2)[C@@H](OC(=O)CC(C)CC)[C@H]1OC(=O)/C=C(\C)CC (some centres not stated) | inactive | inactive | inactive | inactive |  |  |  | 
35 | C=C(C)[C@@H]1C[C@@]2(C)C(=CC1=O)CC[C@@H](OC(=O)CC(C)C)[C@@H]2C |  |  |  |  | 9.7 | 5.3 | 6.6 | 7.5
36 | C=C1[C@@H]2[C@H](OC(=O)C(C)CC)[C@H](OC(C)=O)[C@H]([C@@H](C)OC(=O)C[C@@H](C)O)[C@H]2[C@H]([C@@]2(C)CO2)[C@@H](OC(=O)CC(C)CC)[C@H]1OC(=O)/C=C(\C)CC (some centres not stated) | inactive | inactive | inactive | inactive |  |  |  | 
37 | C=C(C(CC=C(C)C)OC(=O)/C(C)=C\C)[C@@H]1C[C@H](Cl)[C@](C)(O)C(=O)[C@H]1OC(C)=O (some centres not stated) | inactive | inactive | inactive | inactive |  |  |  | 
38 | C=C(C(CC=C(C)C)OC(=O)/C(C)=C\C)[C@@H]1C(=O)C(OC(C)=O)=C(C)[C@H](O)[C@H]1OC(=O)/C(C)=C\C (some centres not stated) |  |  |  |  | 9.8 | 2.2 | 6.3 | 2.9
